4 molecules from publication PMC4747818 (Journal of controlled release : official journal of the …, 2016) can be followed below.

The test system of test [1] is M2 macrophages. It is filed as cell-based. Conditions: 2 h.
For test [2], the system named is macrophages. Briefly: M2pep sequence specificity of macrophage toxicity. Type of test: cell-based, murine. Particulars: peptides partially dimerized in solution; Fig. S3, linkers Fig. S4.
For test [3], the system named is M1 macrophages. Briefly: Cell viability during binding study. Type of test: cell-based, murine. Conditions: 20 min on ice, PI staining; up to 50 µM; Fig. 1B. The gist of the method: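 Bone-marrow cells cultured 7 d in RPMI 1640 with 20% horse serum, 1% antibiotic-antimycotic and 20 ng/mL M-CSF, then activated 2 d with 25 ng/mL IFN-γ plus 100 ng/mL LPS. Cells were plated at 50,000/well and given biotinylated peptide in PBS/1% BSA on ice. After washing they were given streptavidin-FITC for 15 min on ice. Dead cells were scored by PI flow cytometry. Triplicates, three independent experiments.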

Where a SMILES comes first, the peptide text is derived from it. [ ]: non-standard residue; d: D form.

Broadly, the EC50 is the concentration needed to bring the measured effect to its halfway point. The low end stands for higher potency in that assay, the high end for lower potency in that assay. Consider `CC(C)C[C@@H](NC(=O)[C@@H](CCCCN)NC(=O)[C@H](CO)NC(=O)CNC(=O)CNC(=O)CNC(=O)[C@H](Cc1ccc(O)cc1)NC(=O)[C@H](Cc1c[nH]c2ccccc12)NC(=O)[C@H](Cc1c[nH]c2ccccc12)NC(=O)[C@H](CCCCN)NC(=O)[C@@H](NC(=O)CNC(=O)[C@H](Cc1c[nH]c2ccccc12)NC(=O)[C@@H]1CCCN1C(=O)[C@H](CC(=O)O)NC(=O)[C@H](CCC(N)=O)NC(=O)[C@H](CCC(=O)O)NC(=O)[C@@H](N)Cc1ccc(O)cc1)C(C)C)C(=O)N[C@H](C)C(=O)N[C@H](CCCCN)C(=O)N[C@H](CC(C)C)C(=O)N[C@H](C)C(=O)N[C@H](CCCCN)C(=O)N[C@H](CCCCN)C(=O)N[C@H](CC(C)C)C(=O)N[C@H](C)C(=O)N[C@H](CCCCN)C(=O)N[C@H](CC(C)C)C(=O)N[C@H](C)C(=O)N[C@H](CCCCN)C(N)=O` [M2pepKLA] (H-YEQDPWGVKWWYGGGS[dK][dL][dA][dK][dL][dA][dK][dK][dL][dA][dK][dL][dA][dK]-NH2), for which the EC50 in test [1] came out at 4.29 µM.
In the case of “WEDYQWPVYKGWGGGSKKKC [scrambled M2pepKKKC, reference compound]”, in test [2], the “macrophage toxicity” value is listed as “toxicity was only observed in the M2pepKKKC-treated samples”.
As for YEQDPWGVKWWYGGGSKKKBiotin [M2pepBiotin], the “toxicity to M1 macrophages during binding study” value in test [3] is “no toxicity to either cell type”.
In the case of YEQDPWGVKWWYGGGSKKKC [M2pepKKKC], the “macrophage toxicity” value in test [2] was “toxicity was only observed in the M2pepKKKC-treated samples”.
